Bioassay records (PubChem)
DDE Tn6 FP inh = inhibitors of Tn6 peptide binding to human fibrin DD(E); P02675; Fibrin DD(E) TRITC-Tn6 fluorescence polarization displacement; inhibition, % at 8.3 µM; 370,000 compounds, 0.21% hits; AID 720509;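 active = inhibition above a per-campaign cutoff: mean of compounds within control limits plus 3 SD, cut at about 15% in these data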;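 note: 0% = median of all compound wells on the plate and 100% = blocking peptide control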
SKN-1 block = C. elegans SKN-1 inhibition; C. elegans VP596 Pgst-4::GFP/RFP ratio, acrylamide-induced, 24 h; inhibition, % at 21.8 µM; 360,000 compounds, 0.49% hits;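 active = interference check ratio from 0.5 to 1.5 plus GFP to RFP signal ratio inhibition reaching or exceeding a fixed threshold, cut at about 30% in these data, passing the limit was not always enough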
PolyA inhibitor = blocks polyadenylation in yeast reporter cells; S. cerevisiae SKY197-pL101 polyadenylation reporter, beta-gal luminescence; efflux-impaired pdr1/pdr3 knockout yeast; score 100 = 6 SD above DMSO; activity score, % at 12 µM; 300,000 compounds, 0.02% hits; AID 1875;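 active = lowest replicate activity score at least 50, where 100 means six control SD above control mean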;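 note: yeast exposed to compound for 9 h at 30 °C; higher score means more reporter readthrough which indicates perturbed polyadenylation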
Tn7 DDE FP = disrupts Tn7 cyclic peptide binding to fibrin D-Dimer-E complex; FP displacement of FITC-Tn7 peptide from fibrin DD(E); 0% = median of compound wells per plate; P02675; inhibition, % at 8.3 µM; 370,000 compounds, 0.13% hits;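 active = inhibition above the mean of compounds falling within the control limits plus 3 SD of them, cut at about 14% in these data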;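 note: 0% = plate median of compound wells and 100% = 10 µM Aha-Tn7 peptide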
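Assay system: Human fibrin DD(E) protein | Medium: Tris buffer with calcium and detergent, pH 7.8 | Reagent: 0.1 µM fluorescent Tn7 | Compound dosing: Single point at 8.3 µM | Times: 10 min preincubation, 3 h with tracer, room temperature | Detection: Fluorescence polarization of the labelled Tn7 tracer | Controls: Aha-Tn7 high control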
MT1-MMP act inh = blocks activation of human MT1-MMP. 360,000 compounds, 0.061% hits. HT1080 RFP-PRO-GFP cells, GFP/RFP ratio fluorescence, overnight; percent of plate control window, DMSO zero. GFP/RFP ratio change, % at 20 µM. P50281. AID 651647;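 active = GFP/RFP ratio change of at least 30% with cell ATP level not reduced by more than half and red fluorescence within 50% of control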
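Assay system: RFP-PRO-GFP reporter HT1080 cells; read-out basis: GFP/RFP fluorescence ratio; benchmarks: DMSO wells and RFP-L50D-GFP cells; doses: 20 µM single dose, 1% DMSO; schedule: overnight cell settling, then overnight compound exposure, 37 °C, 5% CO2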
DAGLB inhibitor = diacylglycerol lipase beta (human) inhibition | HEK293T DAGLB membrane lysate, EnzChek fluorogenic substrate | 340,000 compounds, 0.059% hits | AID 504411 | Q8NCG7 | inhibition, % at 5.17 µM; in the data active = inhibition above about 34%;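 note: 0% = enzyme with vehicle and 100% = wells lacking enzyme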
DDE Tn7 confirm = DD(E)-Tn7 binding inhibition, FP confirmation. shares compounds with Tn7 DDE FP. FP displacement of TRITC-Tn7 peptide from DD(E); 0% set at plate's compound-well median. inhibition, % at 8.3 µM. 460 compounds, 5% hits. AID 720628;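 active = inhibition above the campaign cutoff, the mean of compounds within control limits plus 3 SD, cut at about 14% in these data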;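 note: 100% = median FP of high control wells holding Aha-Tn7 inhibitor peptide; displacers lower polarization since freed probe rises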
DDE Tn7 FP ctr = counter-screen hit for Tn7 peptide-fibrin DD(E) binding disruption; shares compounds with Tn7 DDE FP; TRITC-Tn7 probe displacement, fluorescence polarization; inhibition, % at 8.3 µM; 460 compounds, 3% hits; AID 720633;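 active = inhibition above the cutoff, the mean of compounds lying between the control bounds plus 3 SD of those compounds, cut at about 17% in these data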;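 note: 0% = median of compound sample wells and 100% = excess unlabeled Aha-Tn7 peptide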
Numbers without * were called inactive; x = no result given; ! = not active in a repeat. Most compounds without a hit are left out; they make up all but 0.9% or so of the library.

SMILES	DDE Tn6 FP inh	SKN-1 block	PolyA inhibitor	Tn7 DDE FP	MT1-MMP act inh	DAGLB inhibitor	DDE Tn7 confirm	DDE Tn7 FP ctr
COC(=O)c1ccccc1C(=O)c1cccc2ccccc12	-3	15	0	-3	1	-4	x	x
O=C(CCC(=O)OCC(=O)c1cccc([N+](=O)[O-])c1)Nc1cccc(Cl)c1Cl	1	33	-10	10	1	0	x	x
NC(=NC(=O)c1ccc(OCC(F)(F)F)nc1)c1ccc(Cl)cc1	2	16	-10	2	-1	-4	x	x
FC(F)(F)c1cc(NCc2cccs2)n2ncnc2n1	5	12	7	15*	0	1	-6	-9
CC(CCc1ccco1)NC(=O)Cn1ncc2c(=O)oc3ccccc3c21 (centres undefined)	-6	3	6	15*	8	-2	0	-4
Cc1cc2cc(CNC(=S)NC3CCCCC3)ccc2n1C	-4	22	-13	1	24	7	x	x
COc1ccc(-c2ccc([C@H]3[C@H]4C=CC[C@@H](C)[C@@H]4C(=O)N3Cc3ccccc3)c(F)c2)cc1OC	-9	-5	1	14*	-3	-3	2	-12
C=CCOc1ccc(/C=C/C(=O)N2CCCN(S(=O)(=O)c3c(C)noc3C)CC2)cc1	8	1	x	15*	5	0	6	-2
O=C(c1cc(-c2ccc(O)cc2)on1)N1CCc2ccccc2C1	-5	10	6	18*	5	-5	4	-1
CC(C)(C)c1ccc(S(=O)(=O)N2CCCC(C(=O)NCCN3CCC(Cc4ccccc4)CC3)C2)cc1 (centres undefined)	-1	x	x	9	x	x	x	x
N/C(=N\OC(=O)c1ccc2c(c1)OCO2)c1ccncc1	-3	-2	0	15*	4	0	8	4
Cc1cc(C)n(-c2ccc(C(=O)O)cc2)n1	9	-10	-13	14*	-1	0	0	0
O=C(NNC(=S)NC(=O)c1ccccc1)c1cccnc1	-2	-3	19	6	0	2	x	x
CC1CCc2sc3nc(NCc4ccco4)n4ncnc4c3c2C1 (centres undefined)	3	-10	1	8	2	-7	x	x
CCC(CC)C1C(C#N)=C(N)SC(N)=C1C#N	3	15	-1	6	-11	6	x	x
CC1=CC(C)(C)NC(=S)N1c1cccc(C)c1	5	-2	12	14*!	1	0	5	-7
CCC(c1nnnn1C(C)(C)CC)N(CCCO)Cc1cc2cc(C)cc(C)c2[nH]c1=O (centres undefined)	-3	-19	4	-7	2	-7	x	x
COc1ccc(/C=N/NC(=O)c2ccc(COc3ccccc3Cl)o2)c(OC)c1C	2	0	-8	6	5	-2	x	x
CCN1C(=O)[C@H]2[C@@H](c3ccc(C)cc3)N3C(=O)N(c4ccc(OC)cc4)C(=O)[C@@]3(C)[C@H]2C1=O	1	-14	-7	16*	-5	3	-7	-13
CC1=CC(C)(C)NC(=S)N1c1ccc(C)cc1	-4	3	-5	7	-1	-1	x	x
O=Cc1nc(Nc2cc(F)cc(F)c2)nc(NC2CCCC2)n1	1	x	x	1	x	x	x	x
COc1ccc(/C=C/C(=O)OCC(=O)NC(C)CCc2ccccc2)cc1OC (centres undefined)	7	-8	x	14*	2	-2	1	-2
COc1ccc(NC(=O)C(c2cc3c(cc2[N+](=O)[O-])OCO3)N(C)c2ccccc2)cc1 (centres undefined)	2	2	-11	15*	-3	-1	-5	-5
